Experimental data taken from ChEMBL document CHEMBL1141230, “Synthesis and pharmacology of willardiine derivatives acting as antagonists of kainate receptors” (J Med Chem, 2005).

Key:
[1] = biological target: Glutamate receptor ionotropic, kainate 1 (Rattus norvegicus, UniProt P22756); assay: Antagonism on GLUK5 containing kainate induced depolarization of isolated neonatal rat dorsal root C-fibers; type: functional
[2] = biological target: Glutamate receptor ionotropic, kainate 2 (Rattus norvegicus, UniProt P42260); assay: (§1) Displacement of [3H]kainate from rat GLUK6 receptor expressed in HEK293 cells; type: cell-based
[3] = biological target: Glutamate receptor ionotropic, AMPA (Rattus norvegicus, UniProt P19491+P19492+P19493+P19490); assay: (§2) Antagonist activity on AMPA receptor expressed on rat motoneurons by its ability to reduce the fast component dorsal root evoked ventral root potential (fDR-VRP); type: functional
[4] = biological target: T1, Glutamate receptor ionotropic, AMPA (Rattus norvegicus, UniProt P19490+P19491+P19492+P19493); assay: Displacement of [3H](S)-5-fluorowillardiine from AMPA receptor in rat brain membrane; type: cell membranes
[5] = biological target: Glutamate receptor ionotropic, kainate (Rattus norvegicus); assay: Displacement of [3H]SYM2081 from kainate receptor in rat brain membrane
[6] = biological target: Glutamate receptor ionotropic, kainate 1 (Rattus norvegicus) (UniProt P22756); assay: Percentage depression of GLUK5 containing kainate induced depolarization on isolated neonatal rat dorsal root C-fibers at 200 uM; type: functional
[7] = biological target: T1, Glutamate receptor ionotropic, AMPA; assay: as §2; type: functional
[8] = biological target: Glutamate receptor ionotropic, kainate 2 (Rattus norvegicus) (UniProt P42260); assay: as §1; type: cell-based
[9] = biological target: Glutamate receptor ionotropic, kainate 1 (Homo sapiens) (UniProt P39086); assay: Inhibitory effect on glutamate-induced calcium influx at homomeric human GLUK5 receptor expressed in HEK293 cells; type: functional, cell-based
Summary of the method: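 HEK293 cells stably expressing human GLUK5(Q), calcium fluorescence assay (FLIPR) in presence of concanavalin A. Antagonist added alone first, then with 100 µM glutamate. Curves fitted with slope fixed at 1; Kb from IC50 via Cheng-Prusoff using glutamate EC50 determined in same plate.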

[10] = Inhibitory effect on glutamate-induced calcium influx at homomeric human GLUK5/GLUK6 receptor clone expressed in HEK293 cells; type: functional
Summary of the method: (§3)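 HEK293 lines stably coexpressing human GLUK5 with GLUK2 or GLUK6 (GLUK5(R)/GLUK6(Q)), FLIPR calcium assay with concanavalin A present. Antagonist given alone at first addition, then with 100 µM glutamate at second. Curves fit with slope 1, top/bottom fixed at 100%/0%. Kb = IC50/(1+[Glu]/EC50 Glu), glutamate EC50 from curves on same plate.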

[11] = Inhibitory effect on glutamate-induced calcium influx at homomeric human GLUK5/GLUK2 receptor clone expressed in HEK293 cells; type: functional; summary of the method: as §3

Sequence of Glutamate receptor ionotropic, kainate 1 (P22756 whole entry): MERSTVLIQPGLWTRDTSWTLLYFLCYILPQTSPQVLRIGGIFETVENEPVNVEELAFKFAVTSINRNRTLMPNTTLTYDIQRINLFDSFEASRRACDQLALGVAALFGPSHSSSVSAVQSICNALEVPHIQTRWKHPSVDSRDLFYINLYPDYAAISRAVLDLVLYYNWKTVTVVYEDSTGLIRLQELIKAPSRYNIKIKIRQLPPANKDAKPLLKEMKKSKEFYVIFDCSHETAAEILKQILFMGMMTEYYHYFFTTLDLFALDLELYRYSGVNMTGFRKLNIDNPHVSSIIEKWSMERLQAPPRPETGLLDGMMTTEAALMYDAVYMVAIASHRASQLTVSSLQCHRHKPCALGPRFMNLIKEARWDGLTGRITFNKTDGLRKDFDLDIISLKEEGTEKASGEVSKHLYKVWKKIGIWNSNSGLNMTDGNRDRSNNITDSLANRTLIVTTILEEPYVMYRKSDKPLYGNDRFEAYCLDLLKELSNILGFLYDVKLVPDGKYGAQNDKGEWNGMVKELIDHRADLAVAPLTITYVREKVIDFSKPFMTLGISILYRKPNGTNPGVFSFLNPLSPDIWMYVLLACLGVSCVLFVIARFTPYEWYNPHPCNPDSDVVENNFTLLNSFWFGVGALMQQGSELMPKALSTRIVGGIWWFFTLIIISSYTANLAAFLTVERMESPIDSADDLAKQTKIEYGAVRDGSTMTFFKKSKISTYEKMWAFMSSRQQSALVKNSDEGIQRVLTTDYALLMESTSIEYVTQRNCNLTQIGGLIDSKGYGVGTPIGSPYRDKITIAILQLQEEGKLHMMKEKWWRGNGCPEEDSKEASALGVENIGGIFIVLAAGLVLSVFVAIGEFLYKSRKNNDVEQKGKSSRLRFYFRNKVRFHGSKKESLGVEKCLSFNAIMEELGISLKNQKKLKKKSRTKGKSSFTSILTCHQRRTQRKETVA
Sequence of Glutamate receptor ionotropic, kainate 2 (P42260 whole entry): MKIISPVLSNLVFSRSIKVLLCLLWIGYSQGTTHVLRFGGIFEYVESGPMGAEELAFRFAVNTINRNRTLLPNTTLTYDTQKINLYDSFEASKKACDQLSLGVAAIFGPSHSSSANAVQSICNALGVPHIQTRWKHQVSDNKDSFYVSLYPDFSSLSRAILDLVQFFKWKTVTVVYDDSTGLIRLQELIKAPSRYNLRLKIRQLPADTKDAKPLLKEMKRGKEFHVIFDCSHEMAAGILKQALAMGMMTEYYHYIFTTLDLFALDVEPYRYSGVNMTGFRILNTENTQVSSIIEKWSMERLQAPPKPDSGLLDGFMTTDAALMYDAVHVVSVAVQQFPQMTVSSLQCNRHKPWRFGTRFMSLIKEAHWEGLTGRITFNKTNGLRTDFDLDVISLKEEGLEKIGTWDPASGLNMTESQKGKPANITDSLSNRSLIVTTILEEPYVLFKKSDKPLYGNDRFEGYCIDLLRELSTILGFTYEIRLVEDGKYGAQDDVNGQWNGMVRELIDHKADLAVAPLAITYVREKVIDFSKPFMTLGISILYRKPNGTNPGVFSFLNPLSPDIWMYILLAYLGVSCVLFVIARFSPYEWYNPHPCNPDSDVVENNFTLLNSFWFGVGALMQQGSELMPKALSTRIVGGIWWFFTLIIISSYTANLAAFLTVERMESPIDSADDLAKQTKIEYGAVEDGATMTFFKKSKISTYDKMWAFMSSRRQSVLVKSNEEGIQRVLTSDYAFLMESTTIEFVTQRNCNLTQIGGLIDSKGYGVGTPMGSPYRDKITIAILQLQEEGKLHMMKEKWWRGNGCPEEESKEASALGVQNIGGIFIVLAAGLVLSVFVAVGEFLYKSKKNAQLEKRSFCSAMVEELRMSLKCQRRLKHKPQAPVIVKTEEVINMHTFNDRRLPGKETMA
Sequence of Glutamate receptor ionotropic, kainate 1 (Rattus norvegicus) (P22756 whole entry): as the sequence (P22756 whole entry) above
Sequence of Glutamate receptor ionotropic, kainate 1 (Homo sapiens) (P39086 whole entry): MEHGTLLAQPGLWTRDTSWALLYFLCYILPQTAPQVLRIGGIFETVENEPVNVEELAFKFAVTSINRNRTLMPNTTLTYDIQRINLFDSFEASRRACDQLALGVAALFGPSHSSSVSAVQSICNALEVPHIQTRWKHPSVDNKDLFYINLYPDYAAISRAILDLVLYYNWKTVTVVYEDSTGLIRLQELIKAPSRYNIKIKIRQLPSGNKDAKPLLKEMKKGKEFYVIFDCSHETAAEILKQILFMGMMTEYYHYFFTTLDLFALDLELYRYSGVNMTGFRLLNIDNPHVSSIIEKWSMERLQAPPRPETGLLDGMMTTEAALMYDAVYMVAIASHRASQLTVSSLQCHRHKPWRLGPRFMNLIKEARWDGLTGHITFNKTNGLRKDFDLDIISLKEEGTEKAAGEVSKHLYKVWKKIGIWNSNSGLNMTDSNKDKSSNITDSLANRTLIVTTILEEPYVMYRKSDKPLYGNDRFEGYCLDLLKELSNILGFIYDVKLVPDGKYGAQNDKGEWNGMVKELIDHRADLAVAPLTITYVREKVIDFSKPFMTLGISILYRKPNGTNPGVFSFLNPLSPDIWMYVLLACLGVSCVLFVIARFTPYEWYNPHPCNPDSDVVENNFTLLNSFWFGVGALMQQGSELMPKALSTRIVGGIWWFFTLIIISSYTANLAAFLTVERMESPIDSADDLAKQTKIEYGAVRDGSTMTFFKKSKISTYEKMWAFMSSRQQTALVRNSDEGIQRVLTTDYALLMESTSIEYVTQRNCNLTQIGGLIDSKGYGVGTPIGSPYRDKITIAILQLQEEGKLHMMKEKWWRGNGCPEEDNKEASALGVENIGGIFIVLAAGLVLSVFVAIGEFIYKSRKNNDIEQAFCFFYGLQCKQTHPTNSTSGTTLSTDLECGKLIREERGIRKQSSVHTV
Sequence of Glutamate receptor ionotropic, kainate 2 (Rattus norvegicus) (P42260 whole entry): as the sequence (P42260 whole entry) above

N[C@@H](Cn1ccc(=O)n(Cc2cccc(C(=O)O)c2)c1=O)C(=O)O
Kd [1]: 49.1 µM | Ki [2]: > 1000 µM

Cn1c(=O)ccn(C[C@H](N)C(=O)O)c1=O
IC50 [3]: Agonist | Ki [2]: > 100 µM

N#Cc1cc2c(cc1[N+](=O)[O-])=NC(=O)C(=O)N=2
Kd [1]: 1.66 µM | Ki [2]: 1.05 µM

N[C@H](Cn1ccc(=O)n(CCCC(=O)O)c1=O)C(=O)O
Ki [4]: 149 µM | Ki [5]: > 500 µM | Activity [6]: 22.8%

N[C@@H](Cn1cc(I)c(=O)n(Cc2ccccc2C(=O)O)c1=O)C(=O)O
IC50 [7]: 74.1 µM | Kd [1]: 0.209 µM | Ki [2]: > 100 µM

N[C@@H](Cn1ccc(=O)n(CCC(=O)O)c1=O)C(=O)O
Kd [1]: 73.1 µM | Ki [2]: > 100 µM

N[C@@H](Cn1cc(I)c(=O)n(CCC(=O)O)c1=O)C(=O)O
Ki [4]: 5 µM | IC50 [7]: 13.7 µM | Kd [1]: 8.17 µM | Ki [2]: > 100 µM | Ki [5]: 52.7 µM

C=C(C)[C@H]1CN[C@H](C(=O)O)[C@H]1CC(=O)O
Bmax [8]: 1.53 pmol/mg

N[C@@H](CNC(=O)NCc1cccc(C(=O)O)c1)C(=O)O
IC50 [7]: > 1000 µM

N[C@H](Cn1ccc(=O)n(CCC(=O)O)c1=O)C(=O)O
Ki [2]: > 100 µM | Activity [6]: 13.2%

NC(Cn1ccc(=O)n(Cc2ccccc2C(=O)O)c1=O)C(=O)O (racemic)
Kb [9]: 0.6 µM | Kb [10]: 0.8 µM | IC50 [7]: 97.6 µM | Kb [11]: 1 µM | Kd [1]: 1.09 µM | Ki [2]: > 1000 µM

N[C@@H](Cn1ccc(=O)n(CCCC(=O)O)c1=O)C(=O)O
Ki [4]: 17.8 µM | IC50 [7]: 136 µM | Kd [1]: 60.5 µM | Ki [2]: > 1000 µM | Ki [5]: 96.2 µM

N[C@H](Cn1ccc(=O)n(Cc2ccccc2C(=O)O)c1=O)C(=O)O
IC50 [7]: > 100 µM | Kd [1]: > 100 µM | Ki [2]: > 1000 µM

N[C@@H](Cn1ccc(=O)n(CC(=O)O)c1=O)C(=O)O
Ki [4]: 195 µM | IC50 [7]: 287 µM

N[C@@H](Cn1ccc(=O)n(Cc2ccccc2C(=O)O)c1=O)C(=O)O
IC50 [7]: 106 µM | Kd [1]: 0.402 µM | Ki [2]: > 1000 µM

N[C@@H](Cn1ccc(=O)n(Cc2ccc(C(=O)O)cc2)c1=O)C(=O)O
Kd [1]: 9.25 µM | Ki [2]: > 100 µM

N[C@@H](Cn1c(=O)ccn(CC(=O)O)c1=O)C(=O)O
Ki [4]: > 1000 µM | Ki [2]: > 100 µM | Ki [5]: > 500 µM

N[C@@H](Cn1cc([N+](=O)[O-])c(=O)n(CCC(=O)O)c1=O)C(=O)O
IC50 [7]: 79.9 µM | Ki [2]: > 100 µM
